For orientation: IC50 means the point on the concentration scale where inhibition reaches its midpoint. By inhibition in vivo is commonly meant the percentage by which the read-out fell short of the control. Read a low inhibition in vivo as little suppression.

The record followed here is ChEMBL document CHEMBL2062399, “Design, synthesis, and structure-activity relationships of a series of 2-Ar-8-methyl-5-alkylaminoquinolines as novel CRF₁ receptor antagonists” (Bioorg Med Chem Lett, 2012).

Test [1] deals with T1, Corticotropin-releasing factor receptor 1 (Homo sapiens, UniProt P34998).
T1 sequence (P34998 whole entry): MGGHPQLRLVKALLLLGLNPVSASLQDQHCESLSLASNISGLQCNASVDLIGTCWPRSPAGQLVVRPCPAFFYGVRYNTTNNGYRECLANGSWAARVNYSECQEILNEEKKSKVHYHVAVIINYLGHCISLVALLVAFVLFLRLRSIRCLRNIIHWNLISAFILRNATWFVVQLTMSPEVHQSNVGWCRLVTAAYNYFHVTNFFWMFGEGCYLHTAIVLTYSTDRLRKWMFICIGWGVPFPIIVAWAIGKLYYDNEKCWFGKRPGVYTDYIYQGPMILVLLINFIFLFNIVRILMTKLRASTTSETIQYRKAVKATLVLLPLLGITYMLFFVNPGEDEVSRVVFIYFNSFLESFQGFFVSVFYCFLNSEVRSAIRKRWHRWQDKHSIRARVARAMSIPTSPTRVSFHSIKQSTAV
As to the kind of experiment: Displacement of [125I]-CRF from human CRF1 receptor expressed in HEK293 cells after 2 hrs. In kind it is cell-based. In short, it runs like this:
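Scintillation proximity assay with HEK293 membranes expressing human CRF1 (5 µg/well), WGA-coated SPA beads and 0.1 nM [125I] human/rat CRF. Buffer pH 7.0 with 10 mM MgCl2, 2 mM EGTA, 1.5% BSA and protease inhibitors. Nonspecific binding with 0.4 µM unlabeled sauvagine. Incubated over 2 h at room temperature, then centrifuged and counted. Specific binding taken as % of total, IC50 from concentration-response curve.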
In general terms: Displacement assays read how much labelled ligand stays bound in the presence of the test substance.

Test [2] deals with T1, Corticotropin-releasing factor receptor 1. As to the kind of experiment: Antagonist activity at human CRF1 receptor expressed in HEK293 cells assessed as inhibition of CRF-stimulated intracellular cAMP accumulation after 30 mins by enzyme immunoassay. In kind it is functional, cell-based. The method, boiled down: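 HEK293 cells stably expressing human CRF1, seeded at 5×10^4 cells/well in DMEM with 0.1% FBS and 1 mM IBMX. After 30 min preincubation, compound added for 30 min at 37 °C, then 1 nM human/rat CRF for 30 min at 37 °C. Lysed cAMP measured by EIA, basal subtracted, expressed as % of total production. IC50 from concentration-response curve.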

In test [3] the test system is Rattus norvegicus. As to the kind of experiment: Inhibition of CRF-induced fecal pellet output in rat at 10 mg/kg, po administered 1 hr before CRF challenge by measuring decrease in fecal weight after 4 hrs. In kind it is functional. The note with it: Feces. In short, it runs like this:
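Rats dosed orally at 10 mg/kg 1 h before intravenous CRF (10 µg/kg). Fecal weight measured 4 h after CRF injection and compared with the vehicle + CRF group. 6–7 rats/group, mean ± S.E.M., unpaired t test.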

In test [1], `CCCN(CCC)c1ccc(C)c2nc(Oc3c(OC)cc(COC)cc3OC)c(C)cc12` displayed an IC50 of more than 1000 nM. Regarding `CCCN(CCC)c1cccc2nc(-c3c(OC)cc(COC)cc3OC)c(C)cc12`, the IC50 is 276 nM in test [1] and 97 nM in test [2].

Turning to `CCCN(CCC)c1ccc(C)c2nc(-c3c(OC)cc(COC)cc3OC)c(C)cc12`, the IC50 amounted to 88 nM in test [1] and 70 nM in test [2]. For the same molecule, the inhibition in vivo at 10 mg/kg in test [3] came out at 64%. As for `CCCN(CCC)c1ccc(CC)c2nc(-c3c(OC)cc(COC)cc3OC)c(C)cc12`, the IC50 in test [1] was 115 nM; in test [2] it was 375 nM. Taken in the same sequence, the figures for `COCc1cc(OC)c(-c2nc3c(C)ccc(N(C)C)c3cc2C)c(OC)c1` were 212 nM and more than 1000 nM.

For the molecule `CCN(CC)c1ccc(C)c2nc(-c3c(OC)cc(COC)cc3OC)c(C)cc12`, the IC50 was determined as 79 nM in test [1] and 24 nM in test [2]. The inhibition in vivo at 10 mg/kg in test [3] was 63%.

For `COCc1cc(OC)c(-c2nc3c(C)ccc(N(CC4CC4)CC4CC4)c3cc2C)c(OC)c1`, the results for the IC50 in test [1] and in test [2] were 88 nM and 46 nM, respectively. Besides, testing at 10 mg/kg in test [3] gave an inhibition in vivo of 53%. For `COCCN(C)c1ccc(C)c2nc(-c3c(OC)cc(COC)cc3OC)c(C)cc12`, the IC50 in test [1] came out at 89 nM; in test [2], 174 nM.

For the molecule `CCN(CCOC)c1ccc(C)c2nc(-c3c(OC)cc(COC)cc3OC)c(C)cc12`, the figures for the IC50 in test [1] and in test [2] were 109 nM and 23 nM, respectively. For `COCc1cc(OC)c(-c2nc3c(C)ccc(N(CC4CCOCC4)CC4CC4)c3cc2C)c(OC)c1`, in test [1], the IC50 came to 286 nM. Consider `COCc1cc(OC)c(-c2nc3c(C)ccc(N(CC4CC4)C4CCOCC4)c3cc2C)c(OC)c1`, for which the IC50 in test [1] was 246 nM.

In test [1], `CCC(CC)Nc1ccc(C)c2nc(-c3c(OC)cc(COC)cc3OC)c(C)cc12` gave an IC50 of more than 1000 nM. Molecule `COCCNc1ccc(C)c2nc(-c3c(OC)cc(COC)cc3OC)c(C)cc12` showed an IC50 in test [1] of more than 1000 nM. `CCN(CC)c1ccc(C)c2nc(-c3c(OC)cc(COC)cc3OC)ccc12`: the figures for the IC50 in test [1] and in test [2] were 184 nM and 381 nM, respectively. Take `CCN(CC)c1ccc(C)c2nc(-c3c(OC)cc(COC)cc3OC)c(F)cc12`: the IC50 in test [1] is 144 nM; in test [2] it was 131 nM. Taken in the same sequence, the figures for `CCN(CC)c1ccc(C)c2nc(-c3c(OC)cc(COC)cc3OC)c(Cl)cc12` were 81 nM and 45 nM.
